IDE cell activ: activators of human insulin-degrading enzyme in cells; P14735; HEK cells, FAbeta-B cleavage, fluorescence polarization; 0% vehicle, 100% cell-free pure enzyme wells; activation, % at 5.96 µM; 0.073% of 340,000 active; AID 493087;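 active = activation above the mean of all tested compounds plus 3 SD, set per screening campaign, cut at about 17% in these data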
CSN inh: blocks human CSN-mediated cullin deneddylation; inhibition, % at 12.5 µM; 0.38% of 360,000 active; Purified CSN, SCF-Nedd8-OG deneddylation, fluorescence polarization; AID 651999; Q92905;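 active = pattern-corrected inhibition above about 35%, with an unprinted fluorescence ratio check between 0.5 and 1.5, limit read from the data, passing the limit was not always enough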;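 note: 0% = enzyme with substrate and 100% = substrate without enzyme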
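Schedule: reaction 90 min, room temperature / Assay system: HEK293T-derived human Csn5 enzyme / Input: Csn5 at 0.24 nM final / Measure: inhibition of Csn5 cleavage, % / Control set: substrate-only high control, full reaction low control / Technique: fluorescence polarization of the substrate / Buffer or medium: Tris/NaCl/DTT buffer, pH 7.5 / Reagent: SCFSkp2-Nedd8OG substrate at 10 nM final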
HNF4A DNA FP: change in binding of human HNF4 alpha to DNA | P41235 | HNF4a-FITC DNA binding, fluorescence polarization, 1 h | activity change, % at 10 µM | 0.3% of 360,000 active; in the data active = activity change above about 30%, passing the limit was not always enough
IDE inh: inhibits human insulin-degrading enzyme in HEK cells; P14735; FAbetaB cleavage, fluorescence polarization; inhibition, % at 5.59 µM; 0.41% of 320,000 active; AID 434962;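 active = percent inhibition above the average of all tested compounds plus 3 SD, set per screening campaign, cut at about 16% in these data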;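 note: IDE supplied by intact live HEK cells; FP after avidin binding of uncleaved biotin substrate so inhibition keeps polarization high; 0% = DMSO wells and 100% = 60 µM reference IDE inhibitor Ii1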
TPT1 inh: inhibitors of Candida albicans tRNA 2'-phosphotransferase TPT1; recombinant caTPT1, FP RNA substrate dephosphorylation; inhibition, % at 5 µM; 0.81% of 300,000 active;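 active = inhibition above the mean of all tested compounds plus 3 SD, set per screening campaign, cut at about 24% in these data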;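 note: plate controls were DMSO alone for no effect and ferristatin control at 100 nM for full effect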
Rpn11 block: blocks the human proteasome subunit Rpn11 | O00487 | 0.59% of 360,000 active | AID 588493 | human 26S proteasome, Ub4-pepOG fluorescence polarization; 20S core pre-blocked with epoxomicin | inhibition, % at 20 µM;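 active = inhibition at 20 µM, scaled to each plate's controls, above about 33%, limit read from the data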
Target sequence (O00487 whole entry, looked up): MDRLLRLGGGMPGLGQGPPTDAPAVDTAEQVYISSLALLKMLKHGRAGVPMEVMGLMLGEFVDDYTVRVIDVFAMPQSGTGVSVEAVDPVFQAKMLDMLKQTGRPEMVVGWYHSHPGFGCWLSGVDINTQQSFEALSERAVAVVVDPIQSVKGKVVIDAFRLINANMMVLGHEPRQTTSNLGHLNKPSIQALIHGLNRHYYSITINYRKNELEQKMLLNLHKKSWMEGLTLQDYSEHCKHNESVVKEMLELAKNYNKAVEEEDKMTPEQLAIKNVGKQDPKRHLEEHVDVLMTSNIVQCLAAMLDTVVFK
TPT1 inh confirm: TPT1 (C. albicans) inhibition, confirmation | shares compounds with TPT1 inh | recombinant caTPT1, fluorescence polarization, RNase T1 coupled | inhibition, % at 5 µM | 74% of 2,400 active;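 active = inhibition above the primary screen limit, the mean inhibition of all tested compounds plus 3 SD, cut at about 25% in these data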
RNase T1 counter: counter-screen for TPT1 inhibitors: inhibitors of Aspergillus oryzae RNase T1; shares compounds with TPT1 inh; RNase T1 cleavage, fluorescence polarization, 1536-well; inhibition, % at 5 µM; 83% of 2,400 active; AID 2153;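 active = inhibition above the solvent-only control well mean plus 3 SD, limit set per screening run, cut at about 23% in these data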;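 note: plate controls were DMSO wells with enzyme for no effect and wells without RNase T1 for full effect; inhibitors block cleavage so intact labeled substrate keeps polarization high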
Target sequence (P00651 whole entry, looked up): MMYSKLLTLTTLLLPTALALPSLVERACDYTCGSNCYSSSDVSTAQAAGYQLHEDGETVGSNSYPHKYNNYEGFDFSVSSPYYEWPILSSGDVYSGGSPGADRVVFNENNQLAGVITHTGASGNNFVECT
IDE cell inh cf: confirmation of human insulin-degrading enzyme inhibitors in cells. shares compounds with IDE inh. HEK cells, FAbetaB cleavage, fluorescence polarization. inhibition, % at 5.59 µM. 51% of 1,200 active. AID 435028;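 active = mean inhibition across triplicate wells above the cutoff set by the earlier primary insulin-degrading enzyme screen, cut at about 16% in these data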;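 note: 0% = DMSO wells and 100% = 60 µM reference IDE inhibitor Ii1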
HEK293 tox: HEK cell cytotoxicity, counter-screen for IDE inhibitors. inhibition, % at 5.59 µM. 28% of 1,200 active. HEK293 cytotoxicity, ATP luminescence. shares compounds with IDE inh; in the data active = inhibition above about 22%;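 note: 0% = vehicle wells and 100% = reference cytotoxic drug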
* marks the source's active call; other numbers are inactive results; . = not tested or not shown. Compounds with a hit are over-represented: about 1.7% of the library has one in this group of screens.

SMILES	IDE cell activ	CSN inh	HNF4A DNA FP	IDE inh	TPT1 inh	Rpn11 block	TPT1 inh confirm	RNase T1 counter	others
CCc1cccc2cc3c(N)c(C(=O)Nc4ccc(S(=O)(=O)N5CCCC5)cc4)sc3nc12	-11	25	13	25*	39*	.	33*	42*	IDE cell inh cf=18*;HEK293 tox=31*
CS(=O)(=O)c1cc(C(=O)O)cc(NCc2ccccc2)c1Oc1ccccc1	.	0	3	.	.	-2	.	.
O=C(O)Cc1sc(NC2CCCCC2)nc1-c1ccc(Cl)cc1	8	65*	10	20*	137*	.	23	32*	IDE cell inh cf=-3;HEK293 tox=11
COc1ccc(/C=N/Nc2ccc([N+](=O)[O-])cc2S(=O)(=O)N2CCN(C)CC2)cc1	5	34	164	-3	71*	.	105*	118*
CCN(CC)C(=O)c1cccc(-c2csc(C(C)(O)c3ccc(F)c(F)c3)n2)c1 (stereo not given)	.	0	2	.	.	3	.	.
CC(=O)Nc1cc(-c2cccc(C(=O)NCCN(C)C)c2)cn2c(-c3ccc(C(C)=O)cc3)cnc12	.	4	3	.	.	-3	.	.
O=C1C=C(OCCF)CC(c2ccccc2C(F)(F)F)O1 (stereo not given)	.	-1	-2	.	.	.	.	.
Cc1cc2nc(-c3ccccc3)c(CC(C)(C)C)n2c(C)c1Br	.	3	2	.	.	-1	.	.
CCCCCCc1cc2cc(-c3nnc(-c4ccccc4O)o3)c(=O)oc2cc1O	-70	-73	-98	38*	121*	.	114*	113*	IDE cell inh cf=118*;HEK293 tox=8
COc1cc(/C=C(\C#N)c2[nH]nc(N)c2C#N)cc(OC)c1O	-73	8	11	84*	25*	17	33*	37*	IDE cell inh cf=166*;HEK293 tox=9
CC1(C(=O)NS(=O)(=O)Cc2ccccc2C(F)(F)F)CCN1C(=O)C/C=C/c1ccccc1 (stereo not given)	.	-3	4	.	.	-2	.	.
CN(C)c1ccc(/C=C2\SC(=S)N(Nc3ncc(C(F)(F)F)cc3Cl)C2=O)cc1	-155	-68	166	49*	123*	.	141*	130*	IDE cell inh cf=130*;HEK293 tox=10
C=CCN1C(=O)[C@@H]2Cc3c([nH]c4ccccc34)C(c3ccc(O)cc3)N2C1=S (stereo not given in full)	-40	31	46*	25*	78*	.	62*	73*	IDE cell inh cf=15;HEK293 tox=22*
CC(=O)N1c2ccc3ccccc3c2C2C=CCC2C1c1ccc(Br)cc1 (stereo not given)	.	.	.	6	36*	.	12	19
O=c1oc(-c2cccs2)nc2sc3c(c12)CCC3	2	2	10	-1	-3	24	.	.
O=C(CCCCl)Oc1ccc2cc(-c3ccc4ccccc4n3)c(=O)oc2c1	-49	10	18	37*	49*	33	35*	42*	IDE cell inh cf=52*;HEK293 tox=4
O=C1NC[C@H](CCCCN2C[C@H](Cc3ccc(O)cc3)N(CCc3ccccc3)C(=O)C2=O)N(CCc2ccc(O)cc2)C1=O	.	-2	1	.	.	.	.	.
COc1ccc(C(=O)c2sc3nc(-c4ccccc4)ccc3c2N)cc1	-34	6	28	21*	82*	64*	85*	92*	IDE cell inh cf=19*;HEK293 tox=13
O=C(c1cccc(N2CCCC2=O)c1)N1CCN(c2ccccc2)CC1	-6	3	-1	2	0	2	.	.
CC(C)N1C(=O)S/C(=C/c2ccc3c(c2)n(C)c(=O)n3C)C1=O	4	2	4	-2	-5	10	.	.
CCOC(=O)C1=C(C)N=c2s/c(=C\c3cccc(OCC(=O)O)c3)c(=O)n2C1c1ccccc1 (stereo not given)	1	3	0	.	.	0	.	.
O=C(Nc1ccccc1)c1cc(C2CCCCN2S(=O)(=O)Cc2cccc(C(F)(F)F)c2)on1 (stereo not given)	.	-7	-2	.	.	0	.	.
COc1ccc(OC)c(/C=C2\Oc3cc(OCC(=O)N4CCC(C(=O)O)CC4)ccc3C2=O)c1	-36	2	3	22*	29*	15	48*	57*	IDE cell inh cf=65*;HEK293 tox=8

Assay outcomes deposited in PubChem by several laboratories.
